The structures appear in SMILES notation.

What all share (format): ADME, organism-based
The nature of data set [1]: Drug level in plasma of C57Bl6 mouse at 10 mg/kg, ip after 2 hrs. Also noted: dose 10 mg/kg, route intraperitoneal. To be noted: read-out: Drug uptake. The method, boiled down: (§1)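 C57Bl6 mice (n = 3) dosed 10 mg/kg intraperitoneally; blood and brain collected 2 h later. Plasma and brain mixed with acetonitrile (1:5 v:v or w:v); brain broken up by probe sonication. Drug measured by LC-MS/MS against standards in plasma or in blank brain matrix.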

Data set [2] in a line: Drug level in brain of C57Bl6 mouse at 10 mg/kg, ip after 2 hrs. To be noted: read-out: Drug uptake. Also on record: dose 10 mg/kg, route intraperitoneal. A digest of the protocol: as §1
Data set [3] in a line: AUC in Sprague-Dawley rat at 2 mg/kg, po. Also on record: dose 2 mg/kg, route oral. To be noted: plasma. A digest of the protocol:
(§2)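 Sprague-Dawley rats (n = 3) given 1 mg/kg IV and 2 mg/kg oral gavage. Blood taken into EDTA tubes at 5, 15, 30 min and 1, 2, 4, 6, 8 h; plasma obtained by centrifugation. Plasma proteins precipitated with acetonitrile; drug measured by LC-MS/MS. Parameters derived by noncompartmental analysis.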

The subject of data set [4] is Rattus norvegicus. Description: Oral bioavailability in Sprague-Dawley rat at 2 mg/kg. To be noted: in vivo. A digest of the protocol:
as §2

Turning to `Cn1ccc(-c2cc(Nc3ccc(-n4cnc(-c5ccccn5)n4)cc3)ncc2F)n1`, the concentration at 2 h in data set [1] turned out to be 3.3 µM; in data set [2], 0.74 µM. In addition, in data set [3], the AUC (in general, the area under the concentration-time curve, a measure of exposure) worked out at 14.9 µM·h. This compound also showed a F in data set [4] of 73%.
`Cn1ccc(-c2cc(Nc3ccc(-n4cnc(N5CCOCC5)n4)cc3)ncc2Cl)n1`: the concentration at 2 h in data set [1] turned out to be 6.6 µM; in data set [2] it was 3.5 µM. In addition, in data set [3], the AUC is 45 µM·h. In data set [4], this compound came in with an F of 75%.
As to `Cc1nc(C)n(-c2ccc(Nc3cc(-c4ccn(C)n4)c(Cl)cn3)cc2)n1`, the figures for the concentration at 2 h in data set [1] and in data set [2] were 10.4 µM and 5.3 µM, respectively. This compound gave an AUC in data set [3] of 7.1 µM·h. Also, in data set [4], the F is reported as 73%.
Turning to `Cc1ccc(-c2ncn(-c3ccc(Nc4cc(-c5ccn(C)n5)c(F)cn4)cc3)n2)cn1`, the results for the concentration at 2 h in data set [1] and in data set [2] were 9 µM and 10.3 µM, respectively. This compound displayed an area under the curve (AUC) in data set [3] of 10 µM·h. Besides, in data set [4], the F is 69%.
Taken in the same sequence, the figures for `Cc1nc(C)n(-c2ccc(Nc3cc(-c4nn(C)cc4-c4ccc(F)cc4)ccn3)cc2)n1` were 9 µM, 1.4 µM, 6 µM·h and 51%.

The values are drawn from ChEMBL document CHEMBL1770119, “Synthesis and SAR of 4-(pyrazol-3-yl)-pyridines as novel c-jun N-terminal kinase inhibitors” (Bioorg Med Chem Lett, 2011).
